Results taken from ChEMBL document CHEMBL2401699, “4-Amino-7-chloroquinolines: probing ligand efficiency provides botulinum neurotoxin serotype A light chain inhibitors with significant antiprotozoal activity” (J Med Chem, 2013).

Columns and labels:
Liver microsomes = assay: (§1) Half life in human liver microsomes at 10 uM by LC-MS/MS analysis; format: ADME, Microsome; settings: microsomes, 10 µM
HepG2 = assay: Cytotoxicity against human HepG2 cells after 48 hrs by MTT assay; format: cell-based; settings: HepG2, 48 h
Plasmodium falciparum [1] = assay: Antimalarial activity against multi drug resistant Plasmodium falciparum TM91C235 after 72 hrs by MSF assay; format: functional, organism-based; settings: TM91C235, 72 h
Plasmodium falciparum [2] = assay: Ratio of mefloquine IC50 to compound IC50 against Plasmodium falciparum TM91C235; format: functional
[3] = Selectivity index, ratio of IC50 for human HepG2 cells to IC50 for Plasmodium falciparum W2; format: toxicity, cell-based; settings: read-out: Ratio IC50
[4] = Selectivity index, ratio of IC50 for human HepG2 cells to IC50 for Plasmodium falciparum TM91C235; format: toxicity, cell-based; settings: read-out: Ratio IC50
Liver = assay: (§2) Half life in mouse liver microsomes at 10 uM by LC-MS/MS analysis; format: ADME, Microsome; settings: microsomes, 10 µM
[5] = Selectivity index, ratio of IC50 for human HepG2 cells to IC50 for Plasmodium falciparum D2; format: toxicity, cell-based; settings: read-out: Ratio IC50
Plasmodium falciparum [6] = assay: Antimalarial activity against chloroquine-resistant Plasmodium falciparum W2 after 72 hrs by MSF assay; format: functional, organism-based; settings: W2, 72 h
Plasmodium falciparum [7] = assay: Antimalarial activity against chloroquine-sensitive Plasmodium falciparum D6 after 72 hrs by MSF assay; format: functional, organism-based; settings: D6, 72 h
[8] = biological target: Botulinum neurotoxin type A (Clostridium botulinum) (UniProt P0DPI0); assay: Inhibition of Clostridium botulinum recombinant BoNT/A light chain at […] by reverse-phase HPLC analysis
How it was run: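 Recombinant BoNT/A light chain was tested with a synthetic SNAP-25 187–203 peptide substrate (N-acetylated, C-aminated). The mix held 40 mM HEPES-0.05% Tween pH 7.3, 0.5 mg/ml BSA, 1 mM DTT, excess zinc and 20 µM inhibitor, at 37 °C, quenched with TFA. Cleaved and uncleaved peptide were separated by reverse-phase HPLC, and peak areas gave reaction rates and % inhibition.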

[9] = as §1; format: ADME, Microsome; settings: liver microsomes
[10] = as §2; format: ADME, Microsome; settings: liver microsomes
Plasmodium falciparum [11] = assay: Antimalarial activity against multidrug-resistant Plasmodium falciparum TM90C2A after 72 hrs by MSF assay; format: functional, organism-based
How it was run: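 P. falciparum cultures at late-ring or early-trophozoite stage, 0.3% starting parasitemia and 2% hematocrit, were grown in plates predosed with quadruplicate 12-point two-fold dilutions in DMSO (final […]). Incubation was 72 h at 37 °C in 5% CO2/5% O2/90% N2. Lysis buffer with SYBR Green I (final 10x) was added, then 24 h dark at room temperature and fluorescence read. IC50/IC90 came from sigmoidal variable-slope nonlinear regression.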

Plasmodium falciparum [12] = assay: Antimalarial activity against multidrug-resistant Plasmodium falciparum TM90C2B after 72 hrs by MSF assay; format: functional, organism-based

Sequence of Botulinum neurotoxin type A (Clostridium botulinum) (P0DPI0 2-448 limits assumed): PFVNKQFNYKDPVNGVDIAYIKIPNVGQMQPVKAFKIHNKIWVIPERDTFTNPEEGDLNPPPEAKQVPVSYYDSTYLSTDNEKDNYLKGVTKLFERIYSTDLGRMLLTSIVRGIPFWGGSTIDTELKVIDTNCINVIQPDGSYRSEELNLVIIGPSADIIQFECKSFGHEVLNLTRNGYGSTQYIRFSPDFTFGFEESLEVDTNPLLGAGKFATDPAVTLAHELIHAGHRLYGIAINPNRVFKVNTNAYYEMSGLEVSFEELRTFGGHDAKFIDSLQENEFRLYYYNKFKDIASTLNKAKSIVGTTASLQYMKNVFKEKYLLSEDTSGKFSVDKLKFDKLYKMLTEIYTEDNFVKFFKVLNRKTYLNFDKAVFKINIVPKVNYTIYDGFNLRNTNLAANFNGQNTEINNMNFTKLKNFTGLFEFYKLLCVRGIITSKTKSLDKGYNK

COc1ccc(CNCCNc2ccnc3cc(Cl)ccc23)cc1
t1/2 (Liver microsomes): 0.45 h | IC50 (HepG2): 5.82 µM | IC50 (Plasmodium falciparum [1]): 0.0161 µM | Ratio IC50 (Plasmodium falciparum [2]): 4 | selectivity ratio [3]: 406 | selectivity ratio [4]: 362 | t1/2 (Liver): 0.1 h | selectivity ratio [5]: 1810 | IC50 (Plasmodium falciparum [6]): 0.0143 µM | IC50 (Plasmodium falciparum [7]): 0.00322 µM | inhibition [8]: 18%

Fc1ccc(CNCCNc2ccnc3cc(Cl)ccc23)cc1
IC50 (HepG2): 16 µM | IC50 (Plasmodium falciparum [1]): 0.0552 µM | selectivity ratio [3]: 350 | selectivity ratio [4]: 291 | selectivity ratio [5]: 608 | IC50 (Plasmodium falciparum [6]): 0.0458 µM | IC50 (Plasmodium falciparum [7]): 0.0264 µM | inhibition [8]: 68%

CC(C)(C)c1ccc(CNCCNc2ccnc3cc(Cl)ccc23)cc1
IC50 (HepG2): 10.4 µM | IC50 (Plasmodium falciparum [1]): 0.0247 µM | selectivity ratio [3]: 245 | selectivity ratio [4]: 419 | selectivity ratio [5]: 429 | IC50 (Plasmodium falciparum [6]): 0.0424 µM | IC50 (Plasmodium falciparum [7]): 0.0242 µM | inhibition [8]: 47%

Clc1ccc2c(NCCCNCc3cnccc3Cl)ccnc2c1
t1/2 (Liver microsomes): 0.267 h | IC50 (HepG2): 3.76 µM | IC50 (Plasmodium falciparum [1]): 0.031 µM | selectivity ratio [3]: 52 | selectivity ratio [4]: 121 | t1/2 (Liver): 0.317 h | selectivity ratio [5]: 146 | IC50 (Plasmodium falciparum [6]): 0.073 µM | IC50 (Plasmodium falciparum [7]): 0.0257 µM | inhibition [8]: 35.9%

Clc1ccc2c(NCCNCc3ccc(Br)cc3)ccnc2c1
half-life at 10 µM [9]: 1 h | IC50 (HepG2): 6.58 µM | IC50 (Plasmodium falciparum [1]): 0.00998 µM | Ratio IC50 (Plasmodium falciparum [2]): 4 | selectivity ratio [3]: 695 | selectivity ratio [4]: 660 | half-life at 10 µM [10]: 1 h | selectivity ratio [5]: 1610 | IC50 (Plasmodium falciparum [6]): 0.00947 µM | IC50 (Plasmodium falciparum [7]): 0.0041 µM | inhibition [8]: 69%

CC(C)(C)c1ccc(CNCCCNc2ccnc3cc(Cl)ccc23)cc1
IC50 (HepG2): 2.17 µM | IC50 (Plasmodium falciparum [1]): 0.0319 µM | selectivity ratio [3]: 45 | selectivity ratio [4]: 68 | selectivity ratio [5]: 100 | IC50 (Plasmodium falciparum [6]): 0.0484 µM | IC50 (Plasmodium falciparum [7]): 0.0217 µM | inhibition [8]: 50.3%

Clc1ccc2c(NCCNCc3ccncc3)ccnc2c1
IC50 (HepG2): 153 µM | IC50 (Plasmodium falciparum [1]): 0.204 µM | selectivity ratio [3]: 409 | selectivity ratio [4]: 752 | selectivity ratio [5]: 2530 | IC50 (Plasmodium falciparum [6]): 0.375 µM | IC50 (Plasmodium falciparum [7]): 0.0607 µM | inhibition [8]: 24%

O[C@@H](c1cc(C(F)(F)F)nc2c(C(F)(F)F)cccc12)[C@H]1CCCCN1 (racemic)
IC50 (Plasmodium falciparum [11]): 0.0511 µM | IC90 (Plasmodium falciparum [7]): 0.0437 µM | inhibition [8]: 28%

Clc1ccc2c(NCCNCc3ccccc3)ccnc2c1
half-life at 10 µM [9]: 1 h | IC50 (HepG2): 19.4 µM | IC50 (Plasmodium falciparum [1]): 0.00738 µM | IC90 (Plasmodium falciparum [1]): 0.0093 µM | IC50 (Plasmodium falciparum [11]): 0.00994 µM | t1/2 (Liver): 0.383 h | IC50 (Plasmodium falciparum [6]): 0.0109 µM | IC50 (Plasmodium falciparum [7]): 0.00641 µM | IC90 (Plasmodium falciparum [7]): 0.00962 µM | inhibition [8]: 52% | IC50 (Plasmodium falciparum [12]): 0.0093 µM | IC90 (Plasmodium falciparum [12]): 0.0125 µM

Clc1ccc2c(NCCCNCc3ccccc3)ccnc2c1
half-life at 10 µM [9]: 1 h | IC50 (HepG2): 2.91 µM | IC50 (Plasmodium falciparum [1]): 0.0399 µM | selectivity ratio [3]: 56 | selectivity ratio [4]: 73 | half-life at 10 µM [10]: 1 h | selectivity ratio [5]: 169 | IC50 (Plasmodium falciparum [6]): 0.0522 µM | IC50 (Plasmodium falciparum [7]): 0.0172 µM | inhibition [8]: 51.8%

COc1ccncc1CNCCNc1ccnc2cc(Cl)ccc12
t1/2 (Liver microsomes): 0.633 h | IC50 (Plasmodium falciparum [1]): 0.00729 µM | t1/2 (Liver): 0.383 h | IC50 (Plasmodium falciparum [6]): 0.019 µM | inhibition [8]: 19%

COc1ccc(CNCCCNc2ccnc3cc(Cl)ccc23)cc1
t1/2 (Liver microsomes): 1 h | IC50 (HepG2): 4.81 µM | IC50 (Plasmodium falciparum [1]): 0.0506 µM | selectivity ratio [3]: 86 | selectivity ratio [4]: 95 | t1/2 (Liver): 0.3 h | selectivity ratio [5]: 778 | IC50 (Plasmodium falciparum [6]): 0.0562 µM | IC50 (Plasmodium falciparum [7]): 0.00618 µM | inhibition [8]: 14%

Clc1ccc2c(NCCNCc3cccnc3)ccnc2c1
IC50 (HepG2): 95.9 µM | IC50 (Plasmodium falciparum [1]): 0.109 µM | selectivity ratio [3]: 426 | selectivity ratio [4]: 882 | selectivity ratio [5]: 1800 | IC50 (Plasmodium falciparum [6]): 0.225 µM | IC50 (Plasmodium falciparum [7]): 0.0534 µM | inhibition [8]: 25%

Fc1ccc(CNCCCNc2ccnc3cc(Cl)ccc23)cc1
IC50 (HepG2): 5.43 µM | IC50 (Plasmodium falciparum [1]): 0.0294 µM | selectivity ratio [3]: 110 | selectivity ratio [4]: 185 | selectivity ratio [5]: 415 | IC50 (Plasmodium falciparum [6]): 0.0494 µM | IC50 (Plasmodium falciparum [7]): 0.0131 µM | inhibition [8]: 50.1%

Clc1ccc2c(NCCNCc3cnccc3Cl)ccnc2c1
t1/2 (Liver microsomes): 0.167 h | IC50 (HepG2): 6.5 µM | IC50 (Plasmodium falciparum [1]): 0.0833 µM | selectivity ratio [3]: 46 | selectivity ratio [4]: 78 | t1/2 (Liver): 0.617 h | selectivity ratio [5]: 102 | IC50 (Plasmodium falciparum [6]): 0.141 µM | IC50 (Plasmodium falciparum [7]): 0.0638 µM | inhibition [8]: 23%

COc1ccncc1CNCCCNc1ccnc2cc(Cl)ccc12
half-life at 10 µM [9]: 1 h | IC50 (HepG2): 4.97 µM | IC50 (Plasmodium falciparum [1]): 0.0532 µM | selectivity ratio [3]: 57 | selectivity ratio [4]: 93 | half-life at 10 µM [10]: 1 h | selectivity ratio [5]: 1040 | IC50 (Plasmodium falciparum [6]): 0.0869 µM | IC50 (Plasmodium falciparum [7]): 0.00476 µM | inhibition [8]: 43.2%

C[C@@H]1CC[C@H]2[C@@H](C)C(=O)O[C@@H]3O[C@@]4(C)CC[C@@H]1[C@]32OO4 [ARTEMISININ]
IC50 (Plasmodium falciparum [1]): 0.013 µM | IC50 (Plasmodium falciparum [6]): 0.0067 µM | IC50 (Plasmodium falciparum [7]): 0.009 µM

Clc1ccc2c(NCCCNCc3ccncc3)ccnc2c1
t1/2 (Liver microsomes): 0.15 h | IC50 (HepG2): 35.9 µM | IC50 (Plasmodium falciparum [1]): 0.0764 µM | selectivity ratio [3]: 176 | selectivity ratio [4]: 469 | t1/2 (Liver): 0.15 h | selectivity ratio [5]: 4150 | IC50 (Plasmodium falciparum [6]): 0.204 µM | IC50 (Plasmodium falciparum [7]): 0.00865 µM | inhibition [8]: 42.3%

Clc1ccc2c(NCCCNCc3ccc(Br)cc3)ccnc2c1
half-life at 10 µM [9]: 1 h | IC50 (HepG2): 4.95 µM | IC50 (Plasmodium falciparum [1]): 0.00618 µM | IC90 (Plasmodium falciparum [1]): 0.00766 µM | IC50 (Plasmodium falciparum [11]): 0.00716 µM | half-life at 10 µM [10]: 1 h | IC50 (Plasmodium falciparum [6]): 0.00593 µM | IC90 (Plasmodium falciparum [6]): 0.00741 µM | IC50 (Plasmodium falciparum [7]): 0.00395 µM | IC90 (Plasmodium falciparum [7]): 0.00445 µM | inhibition [8]: 68% | IC50 (Plasmodium falciparum [12]): 0.00791 µM | IC90 (Plasmodium falciparum [12]): 0.0121 µM

CCN(CC)CCCC(C)Nc1ccnc2cc(Cl)ccc12 (centres undefined) [CHLOROQUINE PHOSPHATE]
IC90 (Plasmodium falciparum [1]): 0.476 µM | IC90 (Plasmodium falciparum [6]): 0.943 µM | IC90 (Plasmodium falciparum [7]): 0.0192 µM | inhibition [8]: 7% | IC90 (Plasmodium falciparum [12]): 0.602 µM

Clc1ccc2c(NCCCNCc3cccnc3)ccnc2c1
half-life at 10 µM [9]: 1 h | IC50 (HepG2): 23.3 µM | IC50 (Plasmodium falciparum [1]): 0.0734 µM | selectivity ratio [3]: 90 | selectivity ratio [4]: 317 | half-life at 10 µM [10]: 1 h | IC50 (Plasmodium falciparum [6]): 0.26 µM | inhibition [8]: 39.9%
